Laboratory results as given in ChEMBL document CHEMBL1155885, “Discovery and optimization of pyridazinone non-nucleoside inhibitors of HIV-1 reverse transcriptase” (Bioorg Med Chem Lett, 2008).

Experiments:
[1] = molecular target: Human immunodeficiency virus type 1 reverse transcriptase (Human immunodeficiency virus 1, UniProt Q72547, Y181C); experiment: Inhibition of HIV1 reverse transcriptase Y181C mutant by scintillation counting assay
[2] = molecular target: Human immunodeficiency virus type 1 reverse transcriptase (Human immunodeficiency virus 1, UniProt Q72547, K103N); experiment: Inhibition of HIV1 reverse transcriptase K103N mutant by scintillation counting assay
[3] = molecular target: T1, Human immunodeficiency virus type 1 reverse transcriptase (Human immunodeficiency virus 1, UniProt Q72547); experiment: Inhibition of HIV1 wild-type reverse transcriptase by scintillation counting assay
[4] = tested on: Human immunodeficiency virus 1; experiment: Antiviral activity against HIV1 in human MT4 cells assessed as reduction of viral-induced cytopathic effect in presence of human serum; assay type: functional, organism-based; conditions: Human immunodeficiency virus 1, MT4
Summary of the method: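 HIV-1-infected MT4 cells incubated with compound in presence of 40% human serum; reduction of viral cytopathic effect measured; EC50 derived.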

[5] = tested on: Human immunodeficiency virus 1; experiment: Antiviral activity against HIV1 with reverse transcriptase K103N/Y181C mutation in human MT4 cells assessed as reduction of virus-induced cytopathic effect; assay type: functional, organism-based; conditions: Human immunodeficiency virus 1, MT4
Summary of the method: (§1)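 MT4 cells infected with HIV-1 and incubated with compound in the presence of 10% fetal bovine serum. Read-out is the reduction of virus-induced cytopathic effect. EC50 derived; each value is the mean of at least two independent assays.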

[6] = tested on: Human immunodeficiency virus 1; experiment: Antiviral activity against HIV1 with reverse transcriptase G190A mutation in human MT4 cells assessed as reduction of virus-induced cytopathic effect; assay type: functional, organism-based; conditions: Human immunodeficiency virus 1, MT4; summary of the method: as §1
Cytochrome P450 3A4 = Cytochrome P450 3A4 (Homo sapiens, UniProt P08684); experiment: Inhibition of recombinant CYP3A4; assay type: ADME
Summary of the method: (§2)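 Fluorogenic assay using 7-benzyloxy-4-(trifluoromethyl)-coumarin as substrate; IC50 reported in micromolar.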

[7] = Cmax in rat at 5 mg/kg, po; assay type: ADME, organism-based; set-up: dose 5 mg/kg, route oral; conditions: in vivo
Summary of the method: (§3)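 Rats dosed orally at 5 mg/kg; plasma Cmax and AUC determined.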

Cytochrome P450 2C9 = Cytochrome P450 2C9 (Homo sapiens, UniProt P11712); experiment: Inhibition of CYP2C9; assay type: ADME; summary of the method: as §2
[8] = tested on: Human immunodeficiency virus 1; experiment: Antiviral activity against HIV1 with reverse transcriptase K103N/L100I mutation in human MT4 cells assessed as reduction of virus-induced cytopathic effect; assay type: functional, organism-based; conditions: Human immunodeficiency virus 1, MT4; summary of the method: as §1
[9] = Bioavailability in rat at 2.5 mg/kg, iv; assay type: ADME, organism-based; conditions: in vivo
Summary of the method: (§4)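 Rats given 2.5 mg/kg intravenously; half-life determined; apparent oral bioavailability calculated relative to oral dosing.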

Rattus norvegicus = experiment: AUC in rat at 5 mg/kg, po; assay type: ADME, organism-based, Plasma; set-up: dose 5 mg/kg, route oral; conditions: in vivo; summary of the method: as §3
Cytochrome P450 2C19 = Cytochrome P450 2C19 (Homo sapiens, UniProt P33261); experiment: Inhibition of CYP2C19; assay type: ADME; summary of the method: as §2
[10] = molecular target: T1, Human immunodeficiency virus type 1 reverse transcriptase; experiment: Binding affinity to HIV1 wild-type reverse transcriptase by surface plasmon resonance spectroscopy
Canis familiaris = experiment: AUC in dog at 5 mg/kg, po; assay type: ADME, organism-based, Canis lupus familiaris, Plasma; set-up: dose 5 mg/kg, route oral; conditions: in vivo
[11] = Half life in rat at 2.5 mg/kg, iv; assay type: ADME, organism-based; set-up: dose 2.5 mg/kg, route intravenous; conditions: in vivo; summary of the method: as §4
Cytochrome P450 2D6 = Cytochrome P450 2D6 (Homo sapiens, UniProt P10635); experiment: Inhibition of CYP2D6; assay type: ADME; summary of the method: as §2
Cytochrome P450 1A2 = molecular target: T2, Cytochrome P450 1A2 (Homo sapiens, UniProt P05177); experiment: Inhibition of CYP1A2; assay type: ADME; summary of the method: as §2
T2 sequence (P05177 whole entry): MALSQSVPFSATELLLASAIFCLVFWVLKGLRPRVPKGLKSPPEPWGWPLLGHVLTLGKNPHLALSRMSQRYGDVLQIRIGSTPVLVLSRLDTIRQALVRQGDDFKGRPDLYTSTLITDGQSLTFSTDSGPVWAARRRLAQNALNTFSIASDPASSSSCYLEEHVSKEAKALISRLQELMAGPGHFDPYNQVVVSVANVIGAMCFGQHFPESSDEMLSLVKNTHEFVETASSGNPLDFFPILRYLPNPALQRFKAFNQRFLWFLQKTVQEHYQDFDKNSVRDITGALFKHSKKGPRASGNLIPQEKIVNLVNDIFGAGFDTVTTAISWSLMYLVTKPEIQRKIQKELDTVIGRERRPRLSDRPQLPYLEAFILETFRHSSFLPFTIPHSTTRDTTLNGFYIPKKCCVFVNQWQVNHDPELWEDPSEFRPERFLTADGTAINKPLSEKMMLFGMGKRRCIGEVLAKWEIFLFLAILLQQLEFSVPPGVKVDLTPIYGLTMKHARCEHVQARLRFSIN

[12] = Cmax in dog at 5 mg/kg, po; assay type: ADME, organism-based, Canis lupus familiaris; set-up: dose 5 mg/kg, route oral; conditions: in vivo
[13] = Bioavailability in dog at 2.5 mg/kg, iv; assay type: ADME, organism-based, Canis lupus familiaris; conditions: in vivo
[14] = Half life in dog at 2.5 mg/kg, iv; assay type: ADME, organism-based, Canis lupus familiaris; set-up: dose 2.5 mg/kg, route intravenous; conditions: in vivo
[15] = tested on: Human immunodeficiency virus 1; experiment: Antiviral activity against HIV1 with reverse transcriptase Y181C mutation in human MT4 cells assessed as reduction of virus-induced cytopathic effect; assay type: functional, organism-based; conditions: Human immunodeficiency virus 1, MT4; summary of the method: as §1
[16] = tested on: Human immunodeficiency virus 1; experiment: Antiviral activity against HIV1 with reverse transcriptase K103N mutation in human MT4 cells assessed as reduction of virus-induced cytopathic effect; assay type: functional, organism-based; conditions: Human immunodeficiency virus 1, MT4; summary of the method: as §1
[17] = tested on: Human immunodeficiency virus 1; experiment: Antiviral activity against HIV1 in human MT4 cells assessed as reduction of viral-induced cytopathic effect; assay type: functional, organism-based; conditions: Human immunodeficiency virus 1, MT4

Cytochrome P450 3A4, sequence (P08684 whole entry): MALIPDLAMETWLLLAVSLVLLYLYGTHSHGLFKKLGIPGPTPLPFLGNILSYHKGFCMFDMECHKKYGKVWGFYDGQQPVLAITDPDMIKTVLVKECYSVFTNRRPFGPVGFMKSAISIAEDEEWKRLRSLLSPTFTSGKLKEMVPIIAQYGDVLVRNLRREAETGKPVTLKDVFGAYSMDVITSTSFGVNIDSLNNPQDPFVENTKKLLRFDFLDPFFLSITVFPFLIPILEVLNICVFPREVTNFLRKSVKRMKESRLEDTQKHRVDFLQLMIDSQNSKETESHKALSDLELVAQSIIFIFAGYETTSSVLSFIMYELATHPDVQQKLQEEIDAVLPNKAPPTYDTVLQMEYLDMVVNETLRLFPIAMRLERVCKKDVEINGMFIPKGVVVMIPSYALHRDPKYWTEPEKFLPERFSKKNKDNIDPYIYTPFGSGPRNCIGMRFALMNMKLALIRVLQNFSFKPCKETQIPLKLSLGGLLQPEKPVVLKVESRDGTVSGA
Cytochrome P450 2C9, sequence (P11712 whole entry): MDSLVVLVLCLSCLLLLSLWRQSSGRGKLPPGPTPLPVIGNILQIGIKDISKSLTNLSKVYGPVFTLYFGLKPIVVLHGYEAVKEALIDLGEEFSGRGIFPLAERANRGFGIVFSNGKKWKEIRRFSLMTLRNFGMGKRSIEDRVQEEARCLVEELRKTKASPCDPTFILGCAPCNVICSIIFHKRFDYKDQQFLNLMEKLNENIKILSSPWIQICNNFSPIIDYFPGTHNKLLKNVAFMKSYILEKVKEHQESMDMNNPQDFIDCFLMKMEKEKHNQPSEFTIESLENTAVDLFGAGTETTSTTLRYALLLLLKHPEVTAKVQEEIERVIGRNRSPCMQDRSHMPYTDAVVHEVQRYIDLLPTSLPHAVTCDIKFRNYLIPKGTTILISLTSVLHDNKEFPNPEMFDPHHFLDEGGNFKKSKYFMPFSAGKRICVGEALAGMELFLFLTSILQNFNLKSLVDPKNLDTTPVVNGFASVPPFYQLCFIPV
Cytochrome P450 2D6, sequence (P10635 whole entry): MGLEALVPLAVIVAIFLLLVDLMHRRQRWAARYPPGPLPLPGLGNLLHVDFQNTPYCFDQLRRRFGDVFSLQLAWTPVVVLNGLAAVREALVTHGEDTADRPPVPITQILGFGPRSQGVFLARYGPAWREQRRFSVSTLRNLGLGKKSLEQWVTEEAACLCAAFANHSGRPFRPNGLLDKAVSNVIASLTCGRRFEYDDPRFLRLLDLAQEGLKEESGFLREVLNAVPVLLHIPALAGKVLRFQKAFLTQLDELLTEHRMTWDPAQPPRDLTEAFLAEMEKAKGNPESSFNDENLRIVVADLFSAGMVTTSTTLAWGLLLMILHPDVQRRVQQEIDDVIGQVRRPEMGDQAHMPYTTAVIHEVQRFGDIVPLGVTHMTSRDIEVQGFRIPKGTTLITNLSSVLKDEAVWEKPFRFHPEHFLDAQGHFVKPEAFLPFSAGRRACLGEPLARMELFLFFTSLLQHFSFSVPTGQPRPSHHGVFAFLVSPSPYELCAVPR
Cytochrome P450 2C19, sequence (P33261 whole entry): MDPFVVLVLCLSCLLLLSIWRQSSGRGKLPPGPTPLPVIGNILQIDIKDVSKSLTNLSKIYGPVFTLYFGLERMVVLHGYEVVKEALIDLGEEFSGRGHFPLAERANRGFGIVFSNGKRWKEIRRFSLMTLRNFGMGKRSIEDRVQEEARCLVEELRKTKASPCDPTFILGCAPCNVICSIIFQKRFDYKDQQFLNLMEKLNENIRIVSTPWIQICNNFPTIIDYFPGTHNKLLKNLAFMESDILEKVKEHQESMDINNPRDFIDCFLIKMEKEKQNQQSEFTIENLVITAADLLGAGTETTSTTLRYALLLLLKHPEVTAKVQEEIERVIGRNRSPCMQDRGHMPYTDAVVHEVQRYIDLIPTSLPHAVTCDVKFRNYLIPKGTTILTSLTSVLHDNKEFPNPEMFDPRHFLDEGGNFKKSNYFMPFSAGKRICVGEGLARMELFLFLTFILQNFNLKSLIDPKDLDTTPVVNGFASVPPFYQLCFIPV

Structure (SMILES): Cc1cc(Cc2ccc(Cl)c(Oc3ccccc3)c2F)n[nH]c1=O
- IC50 [1]: 210 nM
- IC50 [2]: 50 nM
- IC50 [3]: 20 nM

Structure (SMILES): Cc1cc(Cc2ccc(Cl)c(Oc3cc(C#N)cc(C#N)c3)c2F)n[nH]c1=O
- EC50 [2]: 2 nM
- EC50 [4]: 7 nM
- EC50 [5]: 19 nM
- EC50 [6]: 1 nM

Structure (SMILES): Cc1cc(Cc2ccc(Cl)c(Oc3ccccc3)c2)n[nH]c1=O
- IC50 [1]: 2130 nM
- IC50 [2]: 920 nM
- IC50 [3]: 360 nM

Structure (SMILES): Cc1cc(Cl)cc(Oc2cccc(Cc3ccc(=O)[nH]n3)c2)c1
- IC50 [3]: 14000 nM

Structure (SMILES): O=c1ccc(Cc2cc(Cc3cccc(Cl)c3)c3occc3c2)n[nH]1
- IC50 (Cytochrome P450 3A4): 180 nM
- IC50 [3]: 3900 nM

Structure (SMILES): O=c1ccc(Cc2cc(Oc3cccc(Cl)c3)c3occc3c2)n[nH]1
- IC50 (Cytochrome P450 3A4): 410 nM
- IC50 [3]: 1000 nM

Structure (SMILES): O=c1ccc(Cc2ccc(Cl)c(Oc3ccccc3)c2)n[nH]1
- IC50 [1]: 5490 nM
- IC50 [2]: 3350 nM
- IC50 [3]: 520 nM

Structure (SMILES): Cc1cc(Cc2ccc(Cl)c(Oc3cc(F)cc(C#N)c3)c2F)n[nH]c1=O
- Cmax [7]: 2300 nM
- IC50 (Cytochrome P450 2C9): 8000 nM
- EC50 [2]: 2 nM
- EC50 [8]: 3 nM
- bioavailability [9]: 61%
- AUC (Rattus norvegicus): 22.4 uM.hr/ml
- IC50 (Cytochrome P450 2C19): 21000 nM
- EC50 [4]: 11 nM
- EC50 [5]: 41 nM
- EC50 [6]: 1 nM
- Kd [10]: 8.4 nM
- IC50 (Cytochrome P450 3A4): 24000 nM
- AUC (Canis familiaris): 8.8 uM.hr/ml
- half-life [11]: 3.8 h
- IC50 (Cytochrome P450 2D6): > 50000 nM
- IC50 (Cytochrome P450 1A2): > 50000 nM
- Cmax [12]: 1470 nM
- bioavailability [13]: 34%
- half-life [14]: 6.4 h

Structure (SMILES): O=c1ccc(Cc2ccc(Cl)c(Oc3cccc(Cl)c3)c2)n[nH]1
- IC50 [3]: 100 nM

Structure (SMILES): Cc1ccc(Cc2ccc(=O)[nH]n2)cc1Oc1cccc(Cl)c1
- IC50 [3]: 640 nM

Structure (SMILES): O=C(c1ccc(Cl)cc1)c1cc(Cc2ccc(=O)[nH]n2)cc2ccoc12
- IC50 [1]: 360 nM
- IC50 [2]: 260 nM
- EC50 [15]: 210 nM
- IC50 [3]: 400 nM
- EC50 [16]: 70 nM
- EC50 [17]: 80 nM

Structure (SMILES): O=C1Nc2ccc(Cl)cc2C(C#CC2CC2)(C(F)(F)F)O1 (single isomer, unassigned) [EFAVIRENZ]
- EC50 [8]: > 500 nM
- EC50 [4]: 19 nM
- EC50 [5]: 83 nM
- EC50 [6]: 6 nM

Structure (SMILES): O=C(c1cccc(Cl)c1)c1cc(Cc2ccc(=O)[nH]n2)cc2ccoc12
- IC50 (Cytochrome P450 3A4): 600 nM
- IC50 [3]: 8200 nM

Structure (SMILES): COc1cc(C#N)cc(Oc2c(Cl)ccc(Cc3cc(C)c(=O)[nH]n3)c2F)c1
- EC50 [8]: 2 nM
- EC50 [4]: 15 nM
- EC50 [5]: 31 nM
- EC50 [6]: 1 nM

Structure (SMILES): O=c1ccc(Cc2cccc(Oc3cccc(Cl)c3)c2)n[nH]1
- IC50 [3]: 21000 nM

Structure (SMILES): O=c1ccc(Cc2ccc(Cl)c(Oc3ccccc3)c2F)n[nH]1
- IC50 [1]: 500 nM
- IC50 [2]: 430 nM
- IC50 [3]: 100 nM
